Published values from different studies.
Each line is one published result; the experiments were not run side by side.
SIGMAR1: Sigma non-opioid intracellular receptor 1 (SIGMAR1, Cavia porcellus, UniProt Q60492)
Prostate-specific antigen: Prostate-specific antigen (Homo sapiens, UniProt P07288)
ADRA1D: Alpha-1D adrenergic receptor (ADRA1D, Homo sapiens, UniProt P25100)
TMEM97: Sigma intracellular receptor 2 (TMEM97, Homo sapiens, UniProt Q5BJF2)
lecB: Fucose-binding lectin PA-IIL (lecB, Pseudomonas aeruginosa, UniProt Q9HYN5)
CASP7: Caspase-7 (CASP7, Homo sapiens, UniProt P55210)

| Structure (SMILES) | target | read-out | action | technique | pH | notes | Ki [µM] |
| --- | --- | --- | --- | --- | --- | --- | --- |
| O=C(NCCN1CCCCC1)c1ccc(OCCF)c(Br)c1 | SIGMAR1 | ligand displacement |  | radioligand |  | cell membranes | 0.0361 |
| CCCC[C@H](NC(=O)[C@H](CCC(N)=O)NC(=O)[C@H](CO)NC(=O)[C@H](CO)NC(=O)CCCCCN)C(=O)N[C@@H](CC(C)C)B(O)O | Prostate-specific antigen | enzyme activity | inhibitor | fluorescence | pH 7.8 |  | 0.0431 |
| O=C(NCCN1CCCCC1)c1ccc(OCCCF)c(Br)c1 | SIGMAR1 | ligand displacement |  | radioligand |  | cell membranes | 0.0233 |
| O=C1c2ccccc2CCCN1CCCCN1CCN(c2ccccn2)CC1 | ADRA1D | ligand displacement |  | radioligand |  |  | 0.98 |
| O=C(c1ccc(CNCCCN2CCN(c3ccc(F)cc3)CC2)cc1)c1ccc([N+](=O)[O-])cc1 | TMEM97 | ligand displacement |  | radioligand |  | cell membranes | 0.034 |
| CCCCN1CCC(COC(=O)c2ccc(N)c(OCF)c2)CC1 | ADRA1D | cell-free assay |  | radioligand |  |  | > 10 |
| CNc1nc(C#Cc2ccc(Cl)s2)nc2c1ncn2[C@H]1[C@H](O)[C@H](O)[C@]2(C(=O)OC)C[C@H]12 | SIGMAR1 | ligand displacement |  | radioligand |  |  | 8.73 |
| Cc1cc(Oc2nccc3ccsc23)ccc1-c1c(C)c(=O)[nH]c(=O)n1C | Muscarinic acetylcholine receptor M3 (CHRM3, Homo sapiens, UniProt P20309) | ligand displacement |  | radioligand |  |  | 4.6 |
| C[C@@H]1O[C@H](CNS(=O)(=O)c2ccc(CCn3cc(CN4CCN(c5cc6c(cc5F)c(=O)c(C(=O)O)cn6C5CC5)CC4)nn3)s2)[C@@H](O)[C@H](O)[C@@H]1O | lecB | ligand displacement |  | FP |  |  | 0.82 |
| CN(Cc1ccc(NC(=O)C2=Cc3cc(-c4ccc(OCCCF)cc4)ccc3CCC2)cc1)C1CCOCC1 | SIGMAR1 | ligand displacement |  | radioligand |  |  | 1 |
| O[C@@H]1[C@H](O)[C@@H]2C[C@@H]2[C@H]1n1cnc2c(NCc3cccc(Cl)c3)nc(C#Cc3ccccc3)nc21 | SIGMAR1 | ligand displacement |  | radioligand |  |  | 7.66 |
| COc1ccc2c(c1)C(=O)N(CCN1CCN(c3ccccc3OC)CC1)C2 | ADRA1D | ligand displacement |  | radioligand |  |  | 0.0124 |
| Nc1ccnc2ccccc12 | Alpha-2B adrenergic receptor (ADRA2B, Homo sapiens, UniProt P18089) | ligand displacement |  | radioligand |  | cell membranes | 53.8 |
| CCCC[C@H](NC(=O)[C@H](CCC(N)=O)NC(=O)[C@H](CO)NC(=O)CCCCCN)C(=O)N[C@@H](Cc1ccccc1)B(O)O | Prostate-specific antigen | enzyme activity | inhibitor | fluorescence | pH 7.8 |  | 0.022 |
| C[C@@H]1O[C@H](CNS(=O)(=O)c2ccc(CCN=[N+]=[N-])s2)[C@@H](O)[C@H](O)[C@@H]1O | lecB | ligand displacement |  | FP |  |  | 1.52 |
| CCCn1nc(C(=O)N2CCCCC2)c2c1CCC(NCCCNC)C2 (stereo not shown) | TMEM97 | ligand displacement |  | radioligand |  |  | 1.99 |

| Structure (SMILES) | target | read-out | action | technique | pH | notes | Ki [µM] |
| --- | --- | --- | --- | --- | --- | --- | --- |
| O=c1cc(-c2ccc(O)c(O)c2)oc2cc(O)cc(O)c12 | CASP7 | enzyme activity | inhibitor | fluorescence |  |  | 130 |
| CCCC[C@H](NC(=O)[C@H](CCC(N)=O)NC(=O)[C@H](CO)NC(=O)[C@H](Cc1ccccc1)NC(=O)CCCCCN)C(=O)N[C@@H](CCCBr)B1O[C@@H]2C[C@@H]3C[C@@H](C3(C)C)[C@]2(C)O1 | Prostate-specific antigen | enzyme activity | inhibitor | fluorescence | pH 7.8 |  | 0.0733 |
| O=C(CN(CCCCI)CCCN1CCN(C2CCCCC2)CC1)Nc1ccc(C(=O)c2ccccc2)cc1 | TMEM97 | ligand displacement |  | radioligand |  | cell membranes | 0.045 |
| CCCC[C@H](NC(=O)[C@H](CCC(N)=O)NC(=O)[C@H](CO)NC(=O)C[C@@H](Cc1ccc2ccccc2c1)NC(=O)CCCCCN)C(=O)N[C@@H](Cc1ccccc1)B(O)O | Prostate-specific antigen | enzyme activity | inhibitor | fluorescence | pH 7.8 |  | 0.229 |
| O=c1c(O)c(-c2cc(O)c(O)c(O)c2)oc2cc(O)cc(O)c12 | CASP7 | enzyme activity | inhibitor | fluorescence |  |  | 65.9 |
| CCCn1nc(C(=O)N2CCCCC2)c2c1CCC(NCCc1ccncc1)C2 (stereo not shown) | TMEM97 | ligand displacement |  | radioligand |  |  | > 10 |
| CN(Cc1ccc(NC(=O)C2=Cc3cc(-c4ccc(OCCCCCF)cc4)ccc3CCC2)cc1)C1CCOCC1 | SIGMAR1 | ligand displacement |  | radioligand |  |  | 0.32 |
| CCCn1nc(C(=O)N2CCCCC2)c2c1CCC(Nc1ccc(Oc3ccccc3)cc1)C2 (stereo not shown) | TMEM97 | ligand displacement |  | radioligand |  |  | 0.31 |
| CCCC[C@H](NC(=O)[C@H](CCCCN)NC(=O)[C@H](CO)NC(=O)[C@H](CO)NC(=O)OCc1ccccc1)C(=O)N[C@@H](Cc1ccccc1)B(O)O | Prostate-specific antigen | enzyme activity | inhibitor | fluorescence | pH 7.8 |  | 0.165 |
| O=C1c2ccccc2CCN1CCCCN1CCN(c2cccc(Cl)c2Cl)CC1 | ADRA1D | ligand displacement |  | radioligand |  |  | 0.0784 |
| CCCC[C@H](NC(=O)[C@H](CCCCN)NC(=O)[C@H](CO)NC(=O)[C@H](CO)NC(=O)OCc1ccccc1)C(=O)N[C@@H](CCCBr)B(O)O | Prostate-specific antigen | enzyme activity | inhibitor | fluorescence | pH 7.8 |  | 0.0242 |
| O=C(CCCCC1SC[C@@H]2NC(=O)N[C@H]12)NCCCN(CCCN1CCN(C2CCCCC2)CC1)CC(=O)Nc1ccc(C(=O)c2ccccc2)cc1 (stereo in doubt) | TMEM97 | ligand displacement |  | radioligand |  | cell membranes | 0.087 |
| CCCC[C@H](NC(=O)[C@H](CCC(N)=O)NC(=O)[C@H](CO)NC(=O)[C@H](Cc1ccccc1)NC(=O)CCCCCN)C(=O)N[C@@H](CCCBr)B(O)O | Prostate-specific antigen | enzyme activity | inhibitor | fluorescence | pH 7.8 |  | 0.0723 |
| O=C(c1ccccc1)c1ccc(CNCCCN2C(=O)c3ccccc3C2=O)cc1 | TMEM97 | ligand displacement |  | radioligand |  | cell membranes | > 10 |
| O=C(NCCN1CCCCC1)c1cc(Br)ccc1OCCCF | SIGMAR1 | ligand displacement |  | radioligand |  | cell membranes | 0.0529 |
